Legend:
[1] = biological target: T1, Inosine-5'-monophosphate dehydrogenase 2 (Homo sapiens, UniProt P12268); test: Inhibition of human inosine monophosphate dehydrogenase IMPDH II
Procedure, shortened: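 Human type II IMPDH expressed in and purified from E. coli, used at 40 nM. Buffer: 0.1 M Tris, 0.1 M KCl, 3 mM EDTA, pH 8.0, with 400 µM IMP and 2 mM DTT. Compounds were added from DMSO to a final 2.5% DMSO. NAD (400 µM final) started the reaction. After 2 h at 25°C, NADH was read at 340 nm. IC50 came from a four-parameter logistic fit.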

[2] = biological target: T2, Inosine-5'-monophosphate dehydrogenase 1 (Homo sapiens, UniProt P20839); test: Ratio of IC50(Type I) to IC50(Type II)
Target sequence in this assay (P20839 2-514 limits assumed): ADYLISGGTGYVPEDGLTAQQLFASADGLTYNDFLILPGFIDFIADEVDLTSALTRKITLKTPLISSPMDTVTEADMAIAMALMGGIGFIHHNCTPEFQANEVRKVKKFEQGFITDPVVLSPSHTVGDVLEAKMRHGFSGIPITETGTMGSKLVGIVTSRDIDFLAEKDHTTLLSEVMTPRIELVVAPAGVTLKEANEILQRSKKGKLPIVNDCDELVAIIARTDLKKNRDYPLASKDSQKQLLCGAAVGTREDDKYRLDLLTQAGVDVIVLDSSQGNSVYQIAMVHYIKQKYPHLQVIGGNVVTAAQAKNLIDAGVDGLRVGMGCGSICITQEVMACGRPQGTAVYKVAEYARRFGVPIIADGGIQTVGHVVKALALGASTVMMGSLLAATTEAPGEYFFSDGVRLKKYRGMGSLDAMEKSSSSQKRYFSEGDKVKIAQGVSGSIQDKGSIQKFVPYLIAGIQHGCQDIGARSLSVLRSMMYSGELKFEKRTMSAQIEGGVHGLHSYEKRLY

[3] = test system: CCRF-CEM; test: Inhibitory activity against CEM cell proliferation; type: functional, cell-based; conditions: Homo sapiens
[4] = biological target: T2, Inosine-5'-monophosphate dehydrogenase 1; test: Inhibitory activity against inosine monophosphate dehydrogenase IMPDH type I
Target sequence in this assay (P20839 whole entry): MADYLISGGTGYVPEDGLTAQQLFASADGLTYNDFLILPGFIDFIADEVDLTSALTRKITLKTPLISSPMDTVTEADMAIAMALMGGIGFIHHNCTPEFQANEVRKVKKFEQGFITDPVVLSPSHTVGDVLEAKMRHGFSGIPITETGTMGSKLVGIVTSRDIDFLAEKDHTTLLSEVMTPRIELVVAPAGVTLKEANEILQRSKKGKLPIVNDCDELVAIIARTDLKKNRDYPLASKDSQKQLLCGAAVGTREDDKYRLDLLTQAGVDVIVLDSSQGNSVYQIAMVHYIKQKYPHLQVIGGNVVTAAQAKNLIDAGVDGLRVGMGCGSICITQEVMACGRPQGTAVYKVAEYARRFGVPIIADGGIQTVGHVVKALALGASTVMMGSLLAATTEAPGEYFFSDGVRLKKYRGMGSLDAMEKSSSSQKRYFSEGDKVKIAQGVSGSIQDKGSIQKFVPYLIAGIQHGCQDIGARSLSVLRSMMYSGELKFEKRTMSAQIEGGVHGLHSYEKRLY

[5] = biological target: T1, Inosine-5'-monophosphate dehydrogenase 2; test: Inhibitory activity against IMPDH II with respect to IMP and NAD

SMILES | IC50 [1] [nM] | further results
COc1cc2nc(C(C)(C)C)cc(O)c2cc1-c1cnco1 | > 10000 | 
COc1cc2nc(-c3cc(C)ccc3C)cc(O)c2cc1-c1cnco1 | 29 | 
COc1cc2nc(-c3cccc(C(=O)O)c3)cc(O)c2cc1-c1cnco1 | 160 | 
COc1cc2nc(-c3cccc(O)c3)cc(O)c2cc1-c1cnco1 | 18 | 
COc1cc2nc(-c3ccoc3)cc(O)c2cc1-c1cnco1 | 32 | 
COc1cc2nc(-c3ccc(O)cc3)cc(O)c2cc1-c1cnco1 | 43 | 
COc1ccc(-c2cc(O)c3cc(-c4cnco4)c(OC)cc3n2)cc1 | < 5 | Ratio [2]: > 18; IC50 [3]: 370 nM; IC50 [4]: 90 nM
COc1cc2nc(-c3ccccc3C)cc(O)c2cc1-c1cnco1 | 65 | 
COc1cc2nc(-c3cccc(Br)c3)cc(O)c2cc1-c1cnco1 | 22 | 
COc1cc2nc(-c3cscn3)cc(O)c2cc1-c1cnco1 | 34 | 
COc1cc(NC(=O)Nc2cccc(C)c2)ccc1-c1cnco1 |  | Ratio [2]: 2.9; IC50 [3]: 320 nM; IC50 [4]: 55 nM
COc1cc2nc(-c3ccsc3)cc(O)c2cc1-c1cnco1 | 9 | Ratio [2]: 6; IC50 [3]: 340 nM; IC50 [4]: 55 nM
COc1cc2nc(-c3ccc(Br)cc3)cc(O)c2cc1-c1cnco1 | 5 | 
COc1cc2nc(-c3cccs3)cc(O)c2cc1-c1cnco1 | 63 | 
COc1c(C)c2c(c(O)c1C/C=C(\C)CCC(=O)O)C(=O)OC2 [MYCOPHENOLIC ACID] |  | IC50 [4]: 55 nM
COc1cc2nc(-c3ccc(C)c(Br)c3)cc(O)c2cc1-c1cnco1 | 19 | 

SMILES | IC50 [1] [nM] | further results
CNc1cc(O)c2cc(-c3cnco3)c(OC)cc2n1 | 220 | 
COc1cc2nc(-c3ccncc3)cc(O)c2cc1-c1cnco1 | 46 | 
COc1cc2nc(-c3cccc(C)c3)cc(O)c2cc1-c1cnco1 | 5 | Ratio [2]: 30; IC50 [3]: 1100 nM; IC50 [4]: 150 nM
COc1cc2nc(N(C)C)cc(O)c2cc1-c1cnco1 | 200 | 
COc1cc2nc(-c3cccnc3)cc(O)c2cc1-c1cnco1 | 70 | 
COc1cc2nc(-c3ccc(C)cc3)cc(O)c2cc1-c1cnco1 | < 5 | Ratio [2]: > 9; IC50 [3]: 560 nM; IC50 [4]: 46 nM
COc1cc2nc(Cc3ccccc3)cc(O)c2cc1-c1cnco1 | 180 | 
COc1cc2nc(-c3cccc(S(C)(=O)=O)c3)cc(O)c2cc1-c1cnco1 | 160 | 
COc1cc2nc(-c3ccccn3)cc(O)c2cc1-c1cnco1 | 43 | 
COc1cc2nc(C)cc(O)c2cc1-c1cnco1 | 110 | 
COc1cc2nc(-c3ccccc3)c(C)c(O)c2cc1-c1cnco1 | 65 | 
COc1cc2nccc(O)c2cc1-c1cnco1 | 300 | 
COc1cc2nc(-c3ccccc3)cc(O)c2cc1-c1cnco1 | 8 | Ratio [2]: 12; Ki [5]: 7 nM; IC50 [3]: 690 nM; IC50 [4]: 99 nM
COc1cc2nc(-c3ccc(C)c(C)c3)cc(O)c2cc1-c1cnco1 | < 5 | Ratio [2]: > 17; IC50 [3]: 410 nM; IC50 [4]: 83 nM
COc1cc2nc(-c3ccc(C(=O)O)cc3)cc(O)c2cc1-c1cnco1 | > 1000 | 

Source: ChEMBL document CHEMBL1136568 (Bioorg Med Chem Lett, 2003)
